1 molecule from article PMC6542364 (Journal of the American Chemical Society, 2019) can be followed below.

For this test, the system named is HS-5 cells. As to the kind of experiment: 3D cell spheroid formation from a 2D cell sheet. It is filed as cell-based. The following applies: co-incubation with pD1-B 200 μM, biotin e.g. 500 μM, 24 h. Summed up:
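HS-5 fibroblast monolayers were kept in culture medium with the test compound at 200 μM for 24 h, with medium alone as control. In the competition arm, free biotin at 500 μM was co-incubated with the test compound. Cell clustering and spheroid formation were recorded by optical imaging.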

On to `O=C(O)CCCC[C@@H]1SC[C@@H]2NC(=O)N[C@@H]21` [biotin], for which the “effect of competing biotin on pD1-B-induced cell spheroid formation” value was “blocks the formation of cell spheroids in a concentration dependent manner”.
